In ChEMBL document CHEMBL3352666, “Human Toll-like receptor 8-selective agonistic activities in 1-alkyl-1H-benzimidazol-2-amines” (J Med Chem, 2014):
Calls of active or inactive are those of the source. No cut-off for these calls is given here.

Experiments:
Assay type in all cases: cell-based
[1] = target: Toll-like receptor 5 (Homo sapiens) (UniProt O60602); assay: Agonist activity at human TLR5 stably expressed in HEK293 cells co-expressing secreted alkaline phosphatase assessed as NF-kappaB induction by liquid handler-assisted reporter gene assay
Toll-like receptor 5 (Homo sapiens), sequence (O60602 whole entry): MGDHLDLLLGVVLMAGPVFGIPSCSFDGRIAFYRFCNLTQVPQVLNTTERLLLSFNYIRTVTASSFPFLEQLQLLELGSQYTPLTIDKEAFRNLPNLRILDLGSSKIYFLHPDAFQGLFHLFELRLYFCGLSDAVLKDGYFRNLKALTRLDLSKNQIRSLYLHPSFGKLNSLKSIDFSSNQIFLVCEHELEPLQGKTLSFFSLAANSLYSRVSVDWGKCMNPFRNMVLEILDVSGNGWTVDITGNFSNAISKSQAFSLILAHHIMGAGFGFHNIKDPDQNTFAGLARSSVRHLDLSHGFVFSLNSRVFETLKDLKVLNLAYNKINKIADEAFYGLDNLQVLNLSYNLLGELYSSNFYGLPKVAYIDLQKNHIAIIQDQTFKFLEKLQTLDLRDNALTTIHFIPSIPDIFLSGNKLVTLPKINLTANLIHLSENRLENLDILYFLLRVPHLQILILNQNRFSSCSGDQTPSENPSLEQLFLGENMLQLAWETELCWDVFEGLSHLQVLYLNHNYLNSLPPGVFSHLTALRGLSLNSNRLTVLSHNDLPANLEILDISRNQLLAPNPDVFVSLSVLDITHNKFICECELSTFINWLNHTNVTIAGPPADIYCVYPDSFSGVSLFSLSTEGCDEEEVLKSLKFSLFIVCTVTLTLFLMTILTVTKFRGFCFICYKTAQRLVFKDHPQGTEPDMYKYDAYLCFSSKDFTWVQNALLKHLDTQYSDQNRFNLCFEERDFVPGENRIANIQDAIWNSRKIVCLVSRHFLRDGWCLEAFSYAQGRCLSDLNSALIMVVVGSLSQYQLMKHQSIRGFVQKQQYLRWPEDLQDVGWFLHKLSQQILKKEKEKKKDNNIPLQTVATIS
In short: (§1)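 HEK293 reporter cells stably co-transfected with the respective human TLR or NOD receptor plus NF-κB/AP-1-driven secreted alkaline phosphatase, kept in selection medium. About 10^5 cells/ml were incubated with graded concentrations of test compound in 384-well format. Supernatant sAP was read colorimetrically at 620 nm with an alkaline phosphatase-specific chromogen in detection medium.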

[2] = target: T1, Nucleotide-binding oligomerization domain-containing protein 2 (Homo sapiens, UniProt Q9HC29); assay: Agonist activity at human NOD2 stably expressed in HEK293 cells co-expressing secreted alkaline phosphatase assessed as NF-kappaB induction by liquid handler-assisted reporter gene assay; in short: as §1
T1 sequence (Q9HC29 whole entry, the tested form may be a part): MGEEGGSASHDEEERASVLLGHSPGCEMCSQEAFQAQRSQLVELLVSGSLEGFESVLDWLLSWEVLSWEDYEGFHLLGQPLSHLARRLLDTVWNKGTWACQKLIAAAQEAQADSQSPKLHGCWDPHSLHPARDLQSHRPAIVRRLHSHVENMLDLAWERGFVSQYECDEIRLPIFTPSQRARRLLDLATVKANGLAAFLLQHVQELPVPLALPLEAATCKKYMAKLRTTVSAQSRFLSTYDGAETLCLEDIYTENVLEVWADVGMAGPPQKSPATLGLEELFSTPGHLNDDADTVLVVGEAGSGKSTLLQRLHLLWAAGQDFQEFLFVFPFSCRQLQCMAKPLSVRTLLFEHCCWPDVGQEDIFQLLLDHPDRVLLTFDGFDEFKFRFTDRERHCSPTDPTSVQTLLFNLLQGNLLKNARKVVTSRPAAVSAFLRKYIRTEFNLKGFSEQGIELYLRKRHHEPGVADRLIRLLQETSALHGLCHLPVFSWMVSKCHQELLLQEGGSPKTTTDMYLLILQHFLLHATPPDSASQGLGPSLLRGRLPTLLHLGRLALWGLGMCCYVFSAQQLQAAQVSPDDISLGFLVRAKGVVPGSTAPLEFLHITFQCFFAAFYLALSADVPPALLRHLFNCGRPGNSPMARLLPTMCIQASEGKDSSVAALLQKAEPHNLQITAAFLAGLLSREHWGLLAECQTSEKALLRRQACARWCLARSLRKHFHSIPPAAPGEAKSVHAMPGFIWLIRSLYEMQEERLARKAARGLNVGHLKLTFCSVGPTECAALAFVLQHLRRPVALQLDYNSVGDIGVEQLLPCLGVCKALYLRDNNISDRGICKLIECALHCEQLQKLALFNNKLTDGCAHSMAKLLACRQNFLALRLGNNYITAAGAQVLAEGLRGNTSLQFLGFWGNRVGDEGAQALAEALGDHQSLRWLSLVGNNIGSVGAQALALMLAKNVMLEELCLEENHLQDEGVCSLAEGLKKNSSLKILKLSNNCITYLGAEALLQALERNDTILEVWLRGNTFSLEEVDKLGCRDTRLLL

Toll-like receptor 8 = target: T2, Toll-like receptor 8 (Homo sapiens, UniProt Q9NR97); assay: Agonist activity at human TLR8 stably expressed in HEK293 cells co-expressing secreted alkaline phosphatase assessed as NF-kappaB induction by liquid handler-assisted reporter gene assay; in short: as §1
T2 sequence (Q9NR97 whole entry): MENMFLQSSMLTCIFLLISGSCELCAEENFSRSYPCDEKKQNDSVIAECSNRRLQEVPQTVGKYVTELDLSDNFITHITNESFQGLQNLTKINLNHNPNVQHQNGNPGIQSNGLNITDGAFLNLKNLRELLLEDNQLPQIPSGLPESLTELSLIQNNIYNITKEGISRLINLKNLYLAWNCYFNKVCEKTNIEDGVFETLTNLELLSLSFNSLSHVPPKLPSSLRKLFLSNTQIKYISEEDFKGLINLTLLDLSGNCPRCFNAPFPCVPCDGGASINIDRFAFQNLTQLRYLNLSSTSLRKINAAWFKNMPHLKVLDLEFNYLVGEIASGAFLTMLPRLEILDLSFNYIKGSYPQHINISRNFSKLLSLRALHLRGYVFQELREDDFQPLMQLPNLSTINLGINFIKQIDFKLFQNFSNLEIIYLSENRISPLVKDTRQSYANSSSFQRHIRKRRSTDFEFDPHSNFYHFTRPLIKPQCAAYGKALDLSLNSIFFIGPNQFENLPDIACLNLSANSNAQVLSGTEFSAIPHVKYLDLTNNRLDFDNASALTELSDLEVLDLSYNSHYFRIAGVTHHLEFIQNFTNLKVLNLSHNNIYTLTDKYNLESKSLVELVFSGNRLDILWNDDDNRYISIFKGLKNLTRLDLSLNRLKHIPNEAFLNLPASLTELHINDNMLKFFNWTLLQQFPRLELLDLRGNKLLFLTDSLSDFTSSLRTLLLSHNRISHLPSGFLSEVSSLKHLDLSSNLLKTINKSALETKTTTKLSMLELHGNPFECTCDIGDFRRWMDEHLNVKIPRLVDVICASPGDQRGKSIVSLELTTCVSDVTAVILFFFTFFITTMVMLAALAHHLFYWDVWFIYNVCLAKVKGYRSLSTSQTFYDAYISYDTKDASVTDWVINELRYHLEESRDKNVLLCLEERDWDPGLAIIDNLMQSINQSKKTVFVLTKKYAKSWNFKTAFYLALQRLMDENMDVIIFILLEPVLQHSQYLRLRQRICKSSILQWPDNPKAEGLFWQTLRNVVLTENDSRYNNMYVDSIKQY

[3] = target: T3, Toll-like receptor 7 (Homo sapiens) (UniProt Q9NYK1); assay: Agonist activity at human TLR7 stably expressed in HEK293 cells co-expressing secreted alkaline phosphatase assessed as NF-kappaB induction by liquid handler-assisted reporter gene assay; in short: as §1
T3 sequence (whole entry): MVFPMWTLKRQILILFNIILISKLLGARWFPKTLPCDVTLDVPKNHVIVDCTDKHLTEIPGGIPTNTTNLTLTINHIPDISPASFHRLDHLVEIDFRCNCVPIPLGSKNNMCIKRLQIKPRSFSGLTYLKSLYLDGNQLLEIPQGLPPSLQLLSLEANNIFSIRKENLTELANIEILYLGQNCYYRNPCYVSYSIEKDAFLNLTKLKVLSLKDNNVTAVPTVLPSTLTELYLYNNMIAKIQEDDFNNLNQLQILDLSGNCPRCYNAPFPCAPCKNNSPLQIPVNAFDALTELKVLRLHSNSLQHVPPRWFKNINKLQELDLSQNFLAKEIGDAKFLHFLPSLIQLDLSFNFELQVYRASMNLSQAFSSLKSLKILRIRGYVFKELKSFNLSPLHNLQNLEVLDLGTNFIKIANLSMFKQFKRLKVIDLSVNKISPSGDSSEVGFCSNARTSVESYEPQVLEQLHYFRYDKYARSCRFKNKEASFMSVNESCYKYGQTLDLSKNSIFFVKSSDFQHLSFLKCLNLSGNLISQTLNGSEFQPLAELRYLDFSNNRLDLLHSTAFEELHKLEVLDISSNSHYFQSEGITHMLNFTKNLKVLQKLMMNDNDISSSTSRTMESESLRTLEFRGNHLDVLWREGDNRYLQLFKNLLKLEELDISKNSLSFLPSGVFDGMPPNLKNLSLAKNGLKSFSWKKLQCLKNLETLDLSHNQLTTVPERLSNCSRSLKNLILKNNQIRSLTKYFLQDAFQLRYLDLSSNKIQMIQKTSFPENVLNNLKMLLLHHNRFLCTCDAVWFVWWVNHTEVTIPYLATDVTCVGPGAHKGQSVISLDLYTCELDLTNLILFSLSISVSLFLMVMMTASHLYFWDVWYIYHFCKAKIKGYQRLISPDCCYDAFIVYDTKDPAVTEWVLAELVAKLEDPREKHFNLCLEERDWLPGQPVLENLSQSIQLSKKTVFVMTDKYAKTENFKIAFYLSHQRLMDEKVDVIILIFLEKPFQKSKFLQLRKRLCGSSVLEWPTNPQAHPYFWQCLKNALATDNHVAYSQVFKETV

[4] = target: T1, Nucleotide-binding oligomerization domain-containing protein 2; assay: Antagonist activity at human NOD2 stably expressed in HEK293 cells co-expressing secreted alkaline phosphatase assessed as NF-kappaB induction by liquid handler-assisted reporter gene assay

SMILES	Activity [1]	Activity [2]	EC50 (Toll-like receptor 8)	Activity [3]	IC50 [4] [µM]
CCCCCn1c(N)nc2cccnc21	inactive	inactive	Not Active	inactive	–
Nc1nc2ccccc2n1Cc1ccccc1	inactive	inactive	Not Active	inactive	–
CCCCCn1c(N)nc2cnccc21	inactive	inactive	Not Active	inactive	–
CCCCCn1c(N)nc2ccncc21	inactive	inactive	Not Active	inactive	–
CCCCC1(O)C(N)=Nc2ccccc21 (centres undefined)	inactive	inactive	Not Active	inactive	–
CCCCCn1c(N)nc2c(F)cccc21	inactive	inactive	Not Active	inactive	–
CCCCCn1c(N)nc2c(C)cccc21	inactive	inactive	–	inactive	–
CCCCCn1c(N)nc2c(Cl)cccc21	inactive	inactive	Not Active	inactive	–
NCc1cccc(Cn2c(N)nc3ccccc32)c1	inactive	inactive	Not Active	inactive	–
CCCCOC(=O)n1c(N)nc2ccccc21	inactive	inactive	Not Active	inactive	–
CCCCCn1c(N)nc2c(C(F)(F)F)cccc21	inactive	inactive	Not Active	inactive	–
CCCCCn1c(N)nc2c(Br)cccc21	inactive	inactive	Not Active	inactive	–
CCCCCn1c(N)nc2c(Cc3ccccc3)cccc21	inactive	inactive	Not Active	inactive	> 10
CCCCCn1c(NC(C)=O)nc2ccccc21	inactive	inactive	Not Active	inactive	> 10
CCCCCn1c(N)nc2ncccc21	inactive	inactive	Not Active	inactive	–
CCCCC1C(N)=Nc2ccccc21.Cl (centres undefined)	inactive	inactive	ND(Unstable)	inactive	–
CCCCCn1c(N)nc2ccc3ccccc3c21	inactive	inactive	Not Active	inactive	> 10
CCCCCn1c(N)nc2cc3ccccc3cc21	inactive	inactive	Not Active	inactive	> 10
CCCCCn1c(N)nc2c(-c3ccccc3)cccc21	inactive	inactive	Not Active	inactive	> 10
CCCCCn1c(N)nc2c([N+](=O)[O-])cccc21	inactive	inactive	Not Active	inactive	–
CCCCCn1c(N)nc2c(OCc3ccccc3)cccc21	inactive	inactive	Not Active	inactive	> 10
